Experimental data published in ChEMBL document CHEMBL2157922, “Synthesis and antifungal activity of diverse C-2 pyridinyl and pyridinylvinyl substituted quinolines” (2012).
Converted amounts (≈) assume the structure as drawn.

How the values were obtained:
[1] = system: Trichophyton mentagrophytes; test: Antifungal activity against Trichophyton mentagrophytes ATCC 9972 after 48 hrs by broth microdilution technique; type: functional; conditions: ATCC 9972, 48 h
In short: (§1)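 Moulds and dermatophytes were run by CLSI broth microdilution in MOPS-buffered RPMI-1640 at pH 7.0. Aspergillus was incubated at 30 °C and dermatophytes at 28–30 °C, in a moist, dark chamber. MIC100, the lowest concentration with no visible growth, was read visually at a time set by growth of the control fungus.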

[2] = system: Cryptococcus neoformans; test: Antifungal activity against Cryptococcus neoformans ATCC 32264 at 31.2 ug/ml after 48 hrs; type: functional; conditions: ATCC 32264, 48 h
In short: (§2)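 C. neoformans was tested by 96-well RPMI-1640 microdilution, with DMSO-matched growth and sterility control wells. Plates were incubated 48 h at 30 °C in a moist, dark chamber and read at OD405. % inhibition = 100 − (CTW − SCW)/(GCW − SCW), in duplicate. For the clinical isolates, MIC80 and MIC50 are the lowest concentrations giving 80% and 50% inhibition.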

[3] = system: Aspergillus flavus; test: Antifungal activity against Aspergillus flavus ATCC 9170 after 48 hrs by broth microdilution technique; type: functional; conditions: ATCC 9170, 48 h; in short: as §1
[4] = system: Aspergillus fumigatus; test: Antifungal activity against Aspergillus fumigatus ATCC 26934 after 48 hrs by broth microdilution technique; type: functional; conditions: ATCC 26934, 48 h; in short: as §1
[5] = system: Candida albicans; test: Antifungal activity against Candida albicans CCC 125 after 48 hrs by broth microdilution technique; type: functional; conditions: CCC 125, 48 h
[6] = system: Cryptococcus neoformans; test: Antifungal activity against Cryptococcus neoformans ATCC 32264 at 15.6 ug/ml after 48 hrs; type: functional; conditions: ATCC 32264, 48 h; in short: as §2
[7] = system: Cryptococcus neoformans; test: Antifungal activity against Cryptococcus neoformans ATCC 32264 at 3.9 ug/ml after 48 hrs; type: functional; conditions: ATCC 32264, 48 h; in short: as §2
[8] = system: Cryptococcus neoformans; test: Antifungal activity against Cryptococcus neoformans IM 983040 after 48 hrs by broth microdilution technique; type: functional; conditions: IM 983040, 48 h; in short: as §2
[9] = system: Candida parapsilosis; test: Antifungal activity against Candida parapsilosis CCC 124 after 48 hrs by broth microdilution technique; type: functional; conditions: Lodderomyces parapsilosis, CCC 124, 48 h
[10] = system: Pichia kudriavzevii; test: Antifungal activity against Candida krusei CCC 117 after 48 hrs by broth microdilution technique; type: functional; conditions: CCC 117, 48 h
[11] = system: Cryptococcus neoformans; test: Antifungal activity against Cryptococcus neoformans IM 972751 after 48 hrs by broth microdilution technique; type: functional; conditions: IM 972751, 48 h; in short: as §2
[12] = system: Cryptococcus neoformans; test: Antifungal activity against Cryptococcus neoformans ATCC 32264 after 48 hrs by broth microdilution technique; type: functional; conditions: ATCC 32264, 48 h
In short: (§3)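 Yeasts were tested by CLSI broth microdilution in RPMI-1640 buffered to pH 7.0 with MOPS, with compound from 250 down to 0.98 in DMSO stocks. Trays were held at 30 °C in a moist, dark chamber. MIC100, the lowest concentration giving total visual inhibition against the growth control, was read by eye at 48 h.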

[13] = system: Candida albicans; test: Antifungal activity against Candida albicans ATCC 10231 after 48 hrs by broth microdilution technique; type: functional; conditions: ATCC 10231, 48 h; in short: as §3
[14] = system: Aspergillus niger; test: Antifungal activity against Aspergillus niger ATCC 9029 after 48 hrs by broth microdilution technique; type: functional; conditions: ATCC 9029, 48 h; in short: as §1
[15] = system: Candida albicans; test: Antifungal activity against Candida albicans CCC 129 after 48 hrs by broth microdilution technique; type: functional; conditions: CCC 129, 48 h
[16] = system: Cryptococcus neoformans; test: Antifungal activity against Cryptococcus neoformans IM 983036 after 48 hrs by broth microdilution technique; type: functional; conditions: IM 983036, 48 h; in short: as §2
[17] = system: Candida albicans; test: Antifungal activity against Candida albicans ATCC 10231 at 31.2 ug/ml after 24 hrs; type: functional; conditions: ATCC 10231, 24 h
In short: (§4)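 C. albicans was grown in 96-well RPMI-1640 broth microdilution with compound wells diluted from DMSO stocks. Growth wells with matched DMSO and sterility wells were included. After 24 h at 30 °C in a moist, dark chamber, OD405 was read. % inhibition = 100 − (CTW − SCW)/(GCW − SCW) OD, done in duplicate.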

[18] = system: Nannizzia gypsea; test: Antifungal activity against Microsporum gypseum CCC 115 after 48 hrs by broth microdilution technique; type: functional; conditions: CCC 115, 48 h; in short: as §1
[19] = system: Saccharomyces cerevisiae; test: Antifungal activity against Saccharomyces cerevisiae ATCC 9763 after 48 hrs by broth microdilution technique; type: functional; conditions: ATCC 9763, 48 h; in short: as §3
[20] = system: Trichophyton rubrum; test: Antifungal activity against Trichophyton rubrum CCC 113 after 48 hrs by broth microdilution technique; type: functional; conditions: CCC 113, 48 h
[21] = system: Nakaseomyces glabratus; test: Antifungal activity against Candida glabrata CCC 115 after 48 hrs by broth microdilution technique; type: functional; conditions: CCC 115, 48 h
[22] = system: Candida albicans; test: Antifungal activity against Candida albicans ATCC 10231 at 7.8 ug/ml after 24 hrs; type: functional; conditions: ATCC 10231, 24 h; in short: as §4
[23] = system: Cryptococcus neoformans; test: Antifungal activity against Cryptococcus neoformans IM 972724 after 48 hrs by broth microdilution technique; type: functional; conditions: IM 972724, 48 h; in short: as §2
[24] = system: Candida albicans; test: Antifungal activity against Candida albicans CCC 130 after 48 hrs by broth microdilution technique; type: functional; conditions: CCC 130, 48 h
[25] = system: Candida albicans; test: Antifungal activity against Candida albicans ATCC 10231 at 15.6 ug/ml after 24 hrs; type: functional; conditions: ATCC 10231, 24 h; in short: as §4
[26] = system: Cryptococcus neoformans; test: Antifungal activity against Cryptococcus neoformans IM 00319 after 48 hrs by broth microdilution technique; type: functional; conditions: IM 00319, 48 h; in short: as §2
[27] = system: Candida albicans; test: Antifungal activity against Candida albicans CCC 127 after 48 hrs by broth microdilution technique; type: functional; conditions: CCC 127, 48 h
[28] = system: Candida albicans; test: Antifungal activity against Candida albicans CCC 126 after 48 hrs by broth microdilution technique; type: functional; conditions: CCC 126, 48 h
[29] = system: Candida tropicalis; test: Antifungal activity against Candida tropicalis CCC 131 after 48 hrs by broth microdilution technique; type: functional; conditions: CCC 131, 48 h
[30] = system: Candida albicans; test: Antifungal activity against Candida albicans CCC 128 after 48 hrs by broth microdilution technique; type: functional; conditions: CCC 128, 48 h
[31] = system: Cryptococcus neoformans; test: Antifungal activity against Cryptococcus neoformans IM 042074 after 48 hrs by broth microdilution technique; type: functional; conditions: IM 042074, 48 h; in short: as §2
[32] = system: Candida albicans; test: Antifungal activity against Candida albicans CCC 130 after 24 hrs by broth microdilution technique; conditions: CCC 130, 24 h

Compound CCc1ccc2nc(-c3ccccn3)ccc2c1 has an MFC [1] of 62 mg/L (≈ 265 µM), an MIC [1] of 62 mg/L (≈ 265 µM) and an inhibition at 31.2 µg/mL [2] of 80%. For the same compound, the MFC [3] was 125 mg/L (≈ 533 µM), the MIC [3] was 62 mg/L (≈ 265 µM) and the MFC [4] was 125 mg/L (≈ 533 µM). It also gave an MIC [4] of 62 mg/L (≈ 265 µM), an MIC50 [5] of 62.5 mg/L (≈ 267 µM) and an MIC80 [5] of 125 mg/L (≈ 533 µM). For the same compound, the inhibition at 15.6 µg/mL [6] was 80%, the inhibition at 3.9 µg/mL [7] was 50% and the MIC50 [8] was 3.9 mg/L (≈ 16.6 µM). It also gave an MIC80 [8] of 7.8 mg/L (≈ 33.3 µM), an MIC50 [9] of 15.6 mg/L (≈ 66.6 µM) and an MIC80 [9] of 31.2 mg/L (≈ 133 µM). The MIC50 [10] was 31.2 mg/L (≈ 133 µM), the MIC80 [10] was 62.5 mg/L (≈ 267 µM) and the MIC50 [11] was 3.9 mg/L (≈ 16.6 µM). For the same compound, the MIC80 [11] was 15.6 mg/L (≈ 66.6 µM), the MFC [12] was 125 mg/L (≈ 533 µM) and the MIC [12] was 31 mg/L (≈ 132 µM). For the same compound, the MIC50 [12] was 3.9 mg/L (≈ 16.6 µM), the MIC80 [12] was 15.6 mg/L (≈ 66.6 µM) and the MFC [13] was 250 mg/L (≈ 1070 µM). It also gave an MIC [13] of 62 mg/L (≈ 265 µM), an MIC50 [13] of 7.8 mg/L (≈ 33.3 µM) and an MIC80 [13] of 15.6 mg/L (≈ 66.6 µM). The MFC [14] was over 250 mg/L, the MIC [14] was 250 mg/L (≈ 1070 µM) and the MIC50 [15] was 31.2 mg/L (≈ 133 µM). For the same compound, the MIC80 [15] was 62.5 mg/L (≈ 267 µM), the MIC50 [16] was 3.9 mg/L (≈ 16.6 µM) and the MIC80 [16] was 7.8 mg/L (≈ 33.3 µM). The inhibition at 31.2 µg/mL [17] was 80%, the MFC [18] was 62 mg/L (≈ 265 µM) and the MIC [18] was 62 mg/L (≈ 265 µM). The MFC [19] was 250 mg/L (≈ 1070 µM), the MIC [19] was 62 mg/L (≈ 265 µM) and the MFC [20] was 62 mg/L (≈ 265 µM). For the same compound, the MIC [20] was 62 mg/L (≈ 265 µM), the MIC50 [21] was 62.5 mg/L (≈ 267 µM) and the MIC80 [21] was 62.5 mg/L (≈ 267 µM). For the same compound, the inhibition at 7.8 µg/mL [22] was 50%, the MIC50 [23] was 3.9 mg/L (≈ 16.6 µM) and the MIC80 [23] was 7.8 mg/L (≈ 33.3 µM). For the same compound, the MIC80 [24] was 62.5 mg/L (≈ 267 µM), the inhibition at 15.6 µg/mL [25] was 80% and the MIC50 [26] was 7.8 mg/L (≈ 33.3 µM). For the same compound, the MIC80 [26] was 15.6 mg/L (≈ 66.6 µM), the MIC50 [27] was 62.5 mg/L (≈ 267 µM) and the MIC80 [27] was 62.5 mg/L (≈ 267 µM). For the same compound, the MIC50 [28] was 15.6 mg/L (≈ 66.6 µM), the MIC80 [28] was 31.2 mg/L (≈ 133 µM) and the MIC50 [29] was 15.6 mg/L (≈ 66.6 µM). The MIC80 [29] was 31.2 mg/L (≈ 133 µM), the MIC50 [30] was 31.2 mg/L (≈ 133 µM) and the MIC80 [30] was 62.5 mg/L (≈ 267 µM). The MIC50 [31] was 3.9 mg/L (≈ 16.6 µM), the MIC80 [31] was 7.8 mg/L (≈ 33.3 µM) and the MIC50 [32] was 31.2 mg/L (≈ 133 µM).
